{
  "source": "ChEMBL document CHEMBL1949585",
  "about": "“Design, synthesis and evaluation of telomerase inhibitory, hTERT repressing, and anti-proliferation activities of symmetrical 1,8-disubstituted amidoanthraquinones” (Eur J Med Chem, 2012)",
  "key": {"HOP-62": {"tested_on": "HOP-62", "test": "Cytotoxicity against human HOP62 cells assessed as cell growth at 10 uM relative to control", "format": "functional", "conditions": "read-out: Activity", "summary_of_the_method": "(§1)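 Single-concentration screen in the NCI 60 human tumour cell line panel covering nine cancer types. Values are the mean growth percentage of compound-treated cells, with untreated control cells set as 100%.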"}, "CAKI-1": {"tested_on": "CAKI-1", "test": "Cytotoxicity against human CAKI-1 cells assessed as cell growth at 10 uM relative to control", "format": "functional", "conditions": "read-out: Activity", "summary_of_the_method": "as §1"}, "SN12C": {"tested_on": "SN12C", "test": "Cytotoxicity against human SN12C cells assessed as cell growth at 10 uM relative to control", "format": "functional", "conditions": "read-out: Activity", "summary_of_the_method": "as §1"}, "OVCAR-5": {"tested_on": "OVCAR-5", "test": "Cytotoxicity against human OVCAR5 cells assessed as cell growth at 10 uM relative to control", "format": "functional", "conditions": "read-out: Activity", "summary_of_the_method": "as §1"}, "EKVX": {"tested_on": "EKVX", "test": "Cytotoxicity against human EKVX cells assessed as cell growth at 10 uM relative to control", "format": "functional", "conditions": "read-out: Activity", "summary_of_the_method": "as §1"}, "HOP-92": {"tested_on": "HOP-92", "test": "Cytotoxicity against human HOP92 cells assessed as cell growth at 10 uM relative to control", "format": "functional", "conditions": "read-out: Activity", "summary_of_the_method": "as §1"}, "[1]": {"test": "Inhibition of human TERT expression in H1299 cells at 100 uM after 24 hrs by secreted alkaline phosphatase reporter gene assay relative to control; values are per cent of control", "conditions": "NCI-H1299"}, "OVCAR-3": {"tested_on": "OVCAR-3", "test": "Cytotoxicity against human OVCAR3 cells assessed as cell growth at 10 uM relative to control", "format": "functional", "conditions": "read-out: Activity", "summary_of_the_method": "as §1"}, "RPMI-8226": {"tested_on": "RPMI-8226", "test": "Growth inhibition of human RPMI8226 cells at 10 uM relative to control", "format": "functional", "conditions": "read-out: GI", "summary_of_the_method": "(§2)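 Run in the NCI 60-cell human tumour panel. Cells were exposed to 10 µM compound, and growth was given as a percentage of untreated control cells set to 100%.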"}, "SF-539": {"tested_on": "SF-539", "test": "Cytotoxicity against human SF539 cells assessed as cell growth at 10 uM relative to control", "format": "functional", "conditions": "read-out: Activity", "summary_of_the_method": "as §1"}, "[2]": {"test": "Cytotoxicity against human H1299 cells assessed as cell growth at 100 uM after 48 hrs by MTT assay", "format": "functional", "conditions": "NCI-H1299, 48 h, read-out: Activity", "summary_of_the_method": "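H1299 non-small lung cancer cells were grown in RPMI 1640 with 10% FBS and penicillin/streptomycin at 37 °C in 5% CO2. About 2×10³ cells were seeded per well and held 24 h, then washed with PBS and given fresh medium. Compound, freshly dissolved in DMSO and diluted in complete medium, was added for 48 h. MTT was read at 550 nm after SDS/DMF lysis at 37 °C for 16 h. Values are from three experiments, untreated = 100%, ±SD.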"}, "KM12": {"tested_on": "KM12", "test": "Cytotoxicity against human KM12 cells assessed as cell growth at 10 uM relative to control", "format": "functional", "conditions": "read-out: Activity", "summary_of_the_method": "as §1"}, "OVCAR-8": {"tested_on": "OVCAR-8", "test": "Cytotoxicity against human OVCAR8 cells assessed as cell growth at 10 uM relative to control", "format": "functional", "conditions": "read-out: Activity", "summary_of_the_method": "as §1"}, "U-251": {"tested_on": "U-251", "test": "Cytotoxicity against human U251 cells assessed as cell growth at 10 uM relative to control", "format": "functional", "conditions": "read-out: Activity", "summary_of_the_method": "as §2"}, "MDA-MB-231": {"tested_on": "MDA-MB-231", "test": "Cytotoxicity against human MDA-MB-231 cells assessed as cell growth at 10 uM relative to control", "format": "functional", "conditions": "read-out: Activity", "summary_of_the_method": "as §1"}, "UACC-257": {"tested_on": "UACC-257", "test": "Cytotoxicity against human UACC257 cells assessed as cell growth at 10 uM relative to control", "format": "functional", "conditions": "read-out: Activity", "summary_of_the_method": "as §2"}, "SK-MEL-5": {"tested_on": "SK-MEL-5", "test": "Cytotoxicity against human SK-MEL-5 cells assessed as cell growth at 10 uM relative to control", "format": "functional", "conditions": "read-out: Activity", "summary_of_the_method": "as §1"}, "SK-OV-3": {"tested_on": "SK-OV-3", "test": "Cytotoxicity against human SKOV3 cells assessed as cell growth at 10 uM relative to control", "format": "functional", "conditions": "read-out: Activity", "summary_of_the_method": "as §1"}, "NCI-H522": {"tested_on": "NCI-H522", "test": "Cytotoxicity against human NCI-H522 cells assessed as cell growth at 10 uM relative to control", "format": "functional", "conditions": "read-out: Activity", "summary_of_the_method": "as §1"}, "NCI/ADR-RES": {"tested_on": "NCI/ADR-RES", "test": "Cytotoxicity against human NCI/ADR-RES cells assessed as cell growth at 10 uM relative to control", "format": "functional", "conditions": "read-out: Activity", "summary_of_the_method": "as §1"}, "SK-MEL-28": {"tested_on": "SK-MEL-28", "test": "Cytotoxicity against human SK-MEL-28 cells assessed as cell growth at 10 uM relative to control", "format": "functional", "conditions": "read-out: Activity", "summary_of_the_method": "as §1"}, "SR": {"tested_on": "SR", "test": "Cytotoxicity against human SR cells assessed as cell growth at 10 uM relative to control", "format": "functional", "conditions": "read-out: Activity", "summary_of_the_method": "as §2"}},
  "data": [
    {"smiles": "COC(=O)CNCC(=O)Nc1cccc2c1C(=O)c1c(NC(=O)CNCC(=O)OC)cccc1C2=O", "values": [
      {"measurement": "growth at 10 µM", "setting": "HOP-62", "result": 108, "unit": "%"},
      {"measurement": "growth at 10 µM", "setting": "CAKI-1", "result": 83.8, "unit": "%"},
      {"measurement": "growth at 10 µM", "setting": "SN12C", "result": 90.4, "unit": "%"},
      {"measurement": "growth at 10 µM", "setting": "OVCAR-5", "result": 106, "unit": "%"},
      {"measurement": "growth at 10 µM", "setting": "EKVX", "result": 104, "unit": "%"},
      {"measurement": "growth at 10 µM", "setting": "HOP-92", "result": 75.8, "unit": "%"},
      {"measurement": "level, % of control", "setting": "[1]", "result": 12, "unit": "%"},
      {"measurement": "growth at 10 µM", "setting": "OVCAR-3", "result": 89.9, "unit": "%"},
      {"measurement": "inhibition of growth at 10 µM", "setting": "RPMI-8226", "result": 31.4, "unit": "%"},
      {"measurement": "growth at 10 µM", "setting": "SF-539", "result": 91.9, "unit": "%"},
      {"measurement": "growth at 100 µM", "setting": "[2]", "result": 68, "unit": "%"},
      {"measurement": "growth at 10 µM", "setting": "KM12", "result": 107, "unit": "%"},
      {"measurement": "growth at 10 µM", "setting": "OVCAR-8", "result": 96.3, "unit": "%"},
      {"measurement": "growth at 10 µM", "setting": "U-251", "result": 93.7, "unit": "%"},
      {"measurement": "growth at 10 µM", "setting": "MDA-MB-231", "result": 90.2, "unit": "%"},
      {"measurement": "growth at 10 µM", "setting": "UACC-257", "result": 92.4, "unit": "%"},
      {"measurement": "growth at 10 µM", "setting": "SK-MEL-5", "result": 94.3, "unit": "%"},
      {"measurement": "growth at 10 µM", "setting": "SK-OV-3", "result": 104, "unit": "%"},
      {"measurement": "growth at 10 µM", "setting": "NCI-H522", "result": 96.8, "unit": "%"},
      {"measurement": "growth at 10 µM", "setting": "NCI/ADR-RES", "result": 92.9, "unit": "%"},
      {"measurement": "growth at 10 µM", "setting": "SK-MEL-28", "result": 127, "unit": "%"}
    ]},
    {"smiles": "CCN(CC)CC(=O)Nc1cccc2c1C(=O)c1c(NC(=O)CN(CC)CC)cccc1C2=O", "values": [
      {"measurement": "growth at 10 µM", "setting": "HOP-62", "result": 88.3, "unit": "%"},
      {"measurement": "growth at 10 µM", "setting": "CAKI-1", "result": 88.3, "unit": "%"},
      {"measurement": "growth at 10 µM", "setting": "SN12C", "result": 92.1, "unit": "%"},
      {"measurement": "growth at 10 µM", "setting": "OVCAR-5", "result": 101, "unit": "%"},
      {"measurement": "growth at 10 µM", "setting": "EKVX", "result": 104, "unit": "%"},
      {"measurement": "growth at 10 µM", "setting": "HOP-92", "result": 93.5, "unit": "%"},
      {"measurement": "level, % of control", "setting": "[1]", "result": 42, "unit": "%"},
      {"measurement": "growth at 10 µM", "setting": "OVCAR-3", "result": 161, "unit": "%"},
      {"measurement": "growth at 10 µM", "setting": "SF-539", "result": 91.7, "unit": "%"},
      {"measurement": "growth at 100 µM", "setting": "[2]", "result": 50, "unit": "%"},
      {"measurement": "growth at 10 µM", "setting": "KM12", "result": 119, "unit": "%"},
      {"measurement": "growth at 10 µM", "setting": "OVCAR-8", "result": 91.2, "unit": "%"},
      {"measurement": "growth at 10 µM", "setting": "U-251", "result": 100, "unit": "%"},
      {"measurement": "growth at 10 µM", "setting": "MDA-MB-231", "result": 91.2, "unit": "%"},
      {"measurement": "growth at 10 µM", "setting": "UACC-257", "result": 105, "unit": "%"},
      {"measurement": "growth at 10 µM", "setting": "SR", "result": 88.5, "unit": "%"},
      {"measurement": "growth at 10 µM", "setting": "SK-MEL-5", "result": 101, "unit": "%"},
      {"measurement": "growth at 10 µM", "setting": "SK-OV-3", "result": 103, "unit": "%"},
      {"measurement": "growth at 10 µM", "setting": "NCI-H522", "result": 88, "unit": "%"},
      {"measurement": "growth at 10 µM", "setting": "NCI/ADR-RES", "result": 101, "unit": "%"},
      {"measurement": "growth at 10 µM", "setting": "SK-MEL-28", "result": 117, "unit": "%"}
    ]}
  ]
}
